# Compounds with a hit are over-represented: about 1.6% of the library has one in this group of screens.
# DAGLB inhibitor: DAGLB lipase inhibitors, primary screen, biochemical, fluorescence, HTS; 0.059% of 340,000 active; inhibition, % at 5.17 µM; HEK293T DAGLB membrane lysate, EnzChek fluorogenic substrate; in the data active means inhibition above about 34%;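 further: 0% = enzyme with vehicle and 100% = wells lacking enzyme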
# TCR CD3 inh: inhibitors of human TCR-CD3 interaction, primary screen, biochemical, fluorescence, TAMRA-labeled TCR probe; T-cell receptor (TCR); inhibition, % at 9.4 µM; 0.37% of 360,000 active; AID 651800, 2012; in the data active means inhibition above about 19%;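 further: recombinant mutant TCR 2C K166C tagged with TAMRA read by polarization; 0% = receptor in buffer alone and 100% = receptor with positive control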
# HTRA1 inh: HTRA1 serine protease inhibitors, primary screen, biochemical, fluorescence polarization, HTS. 0.5% of 340,000 active. recombinant HTRA1, FP-rhodamine activity-based probe. inhibition, % at 5.96 µM. Q92743. AID 504803, 2011; in the data active means inhibition above about 36%;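 further: 0% = enzyme with DMSO and 100% = wells lacking enzyme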
# mABHD4 FP: ABHD4 inhibitors, primary screen, biochemical, fluorescence polarization, mouse; 0.54% of 370,000 active; purified mABHD4, FP-Rh probe fluorescence polarization; inhibition, % at 8.92 µM; AID 720543, 2013; (Lyso)-N-acylphosphatidylethanolamine lipase (Mus musculus), Q8VD66;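 active means inhibition exceeding the mean over every tested compound plus 3 SD, cut at about 30% in these data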;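 further: 0% = plate median of compound wells and 100% = S159A mutant with DMSO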
#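 Material: mouse ABHD4 enzyme, wild type; Benchmarks: S159A mutant high control, sample median low control; Buffer or medium: HEPES pH 7.0, NaCl, Pluronic buffer; Signal: fluorescence polarization; Read-out: percent inhibition of probe binding, normalized to plate controls; Timing: pre-incubation 45 min, probe exposure 60 min, at 25 °C; Dosing: 8.92 µM, single dose.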
# SIAE primary: human SIAE inhibitors, primary screen, biochemical, fluorescence polarization, FP-Rh probe, 1536-well HTS; Sialate O-acetylesterase (Homo sapiens), Q9HAT2; SIAE FP-Rh probe binding; inhibition, % at 9.66 µM; 0.69% of 370,000 active;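 active means inhibition above a cutoff: mean of compounds within the control limits plus 3 SD of those, cut at about 17% in these data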;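 further: 0% = plate median of compound wells and 100% = probe without SIAE protein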
# mABHD4 conf: ABHD4 inhibitors, retest, confirmation, biochemical, fluorescence polarization, mouse; inhibition, % at 8.92 µM; purified mABHD4, FP-Rh probe fluorescence polarization; 55% of 1,800 active; shares compounds with mABHD4 FP;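 active means mean inhibition across replicates above the hit cutoff set in the primary screen, cut at about 30% in these data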;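 further: 0% = wild-type ABHD4 with DMSO and 100% = catalytically dead S159A mutant with DMSO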
# Starred values were filed as active, the others as inactive; / = not tested or not shown.
SMILES,DAGLB inhibitor,TCR CD3 inh,HTRA1 inh,mABHD4 FP,SIAE primary,mABHD4 conf
Cc1cccc(Oc2ncnc(N)c2[N+](=O)[O-])c1C,1,1,2,4,3,/
CCOC(=O)c1c(/N=C/c2cccc([N+](=O)[O-])c2O)sc(C)c1C,7,7,25,33*,14,16
COC(=O)[C@]12C[C@H](CC(=O)N3CCOCC3)C(=O)N(Cc3cccc4ccccc34)C1=C[C@H](C1CCCC1)O[C@@H]2C,/,/,/,1,0,/
[O-]C(=C(C(=S)Nc1cccc2ccccc12)[n+]1cccc(CO)c1)c1ccc(Cl)s1,7,0,9,30*,5,63*
O=C(COc1coc(CN2CCN(c3ccccc3)CC2)cc1=O)Nc1ccccc1,0,0,2,8,13,/
COc1ccc(C(=O)Oc2cc(OC)cc(OC)c2C(C)=O)cc1,-4,-1,-4,38*,13,41*
O=c1[nH]n2c(=O)c3c([nH]c2c1N=Nc1cccc(C(F)(F)F)c1)CCCC3,29,-1,36,59*,-10,66*
COc1ccc(OC)c(C2Nc3c(Cl)ccc(C(=O)O)c3C3C=CCC32)c1 (stereo not drawn),7,0,16,47*,6,22
OC(CCN1CC2CCC(CC2)C1)(Cc1ccccc1)c1ccco1 (stereo not drawn),0,3,3,37*,14,18
CC1(C)CC(=O)C/C(=N/Nc2nc3ccccc3s2)C1,2,-2,21,30*,11,27
COC(=O)N1Cc2ccnnc2CC1c1ccccc1-c1ccc(OC)cc1 (stereo not drawn),/,-3,/,6,0,/
COC(=O)C1=C(O)/C(=C\c2ccc(CNS(=O)(=O)c3ccccc3)o2)N=C1C,3,17,8,32*,15,15
Cc1csc(=O)n1CC(=O)OCc1nnc(-c2ccccc2)o1,1,-8,0,0,1,/
O=C(CSc1ccc(-c2ccco2)nn1)c1cccc([N+](=O)[O-])c1,6,16,18,31*,11,0
COc1ccc(NC(C)=O)c([N+](=O)[O-])c1[N+](=O)[O-],0,-2,2,-1,3,/
CCC(=O)Nc1ccc2ccccc2c1,-1,-2,-1,0,6,/
CC1CCN(c2ccc(C(=O)O)cc2NS(=O)(=O)c2ccccc2[N+](=O)[O-])CC1,/,/,/,44*,1,42*
CCC(C)c1ccccc1NC(=O)COC(=O)c1ccc(C)c(NC(=O)c2ccco2)c1 (stereo not drawn),-3,5,-20,49*,-4,-10
COc1ccc(N=Nc2nc(-c3ccccc3)c(-c3ccccc3)[nH]2)cc1,25,3,6,-44,7,/
NNc1nc2sc3c(c2c(=O)[nH]1)CCc1ccccc1-3,6,8,23,58*,13,12
COc1cc(Nc2ccc(C(=O)O)cc2[N+](=O)[O-])cc(OC)c1,9,-4,-6,36*,-6,57*
COCC(=O)Nc1c(C(=O)Nc2ccc3c(c2)OCO3)oc2ccccc12,0,9,2,5,0,/
Cc1[nH]c2c(C)cccc2c1CC(=O)O,2,0,-1,7,2,/
COc1cc(Br)c(/C=C/c2ccc3cccc(O)c3n2)cc1OC,-3,0,10,9,8,/
CC(=O)c1ccc2c(c1)C1C=CCC1C(c1ccncc1)N2 (stereo not drawn),3,0,15,21,8,/
CCN(C(=S)NCCOC)c1cccc2ccccc12,-2,-1,4,0,-4,/
C=C[C@]1(C)C=C2C(=O)[C@@]3(O)OC(=O)[C@@]4(CCCC(C)(C)[C@H]34)[C@@]2(O)CC1,/,-8,/,52*,10,3
